CHO-K1 Ca PAM: nonselective activator or artifact in parental CHO-K1 calcium assay; ATP EC20, Fluo-8 calcium fluorescence; 0% at ATP EC20, 100% at ATP max; activation, % at 3 µM; 0.02% of 360,000 active;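 active = activation above the run cutoff, the mean activation of all test compounds plus 3 SD, cut at about 40% in these data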;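 note: peak over basal fluorescence ratio in a 140 s read after ATP addition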
OX1R antag-1: antagonists of human orexin 1 receptor; O43613; CHO/OX1R cells, Fluo-8 calcium fluorescence, orexin A; inhibition, % at 5 µM; 0.43% of 330,000 active;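 active = inhibition above its plate's threshold, mean inhibition of all tested compounds on the plate plus 3 SD, cut at about 37% in these data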
Target sequence (O43613 whole entry, looked up): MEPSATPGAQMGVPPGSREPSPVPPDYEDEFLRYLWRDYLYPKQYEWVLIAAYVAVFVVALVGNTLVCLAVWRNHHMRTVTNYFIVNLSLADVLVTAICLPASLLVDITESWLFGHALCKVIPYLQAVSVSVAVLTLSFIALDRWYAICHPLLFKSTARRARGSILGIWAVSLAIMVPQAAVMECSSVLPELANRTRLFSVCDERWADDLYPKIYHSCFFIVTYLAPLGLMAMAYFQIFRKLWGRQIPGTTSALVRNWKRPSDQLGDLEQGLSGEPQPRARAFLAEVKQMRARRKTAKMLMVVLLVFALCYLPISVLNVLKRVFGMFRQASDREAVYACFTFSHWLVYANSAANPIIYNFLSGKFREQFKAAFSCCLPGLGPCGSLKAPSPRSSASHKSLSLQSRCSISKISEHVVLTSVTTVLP
OX1R antag-2: blocks the human orexin 1 receptor; O43613; OX1R-expressing cells, FRET antagonist read-out; inhibition, % at 6.6 µM; 1.8% of 330,000 active; AID 485270; in the data active = inhibition mostly above about 38%, no sharp cut-off; inactive = mostly below about 40%
CHO parental Ca: counter-screen: ATP calcium response change in parental CHO cells. AID 463079. inhibition, % at 5.6 µM. parental CHO-K1, ATP-induced calcium, Fluo-8 fluorescence. 0.63% of 330,000 active;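 active = inhibition above that plate's mean sample inhibition plus 3 SD, cut at about 26% in these data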
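Test system: untransfected parental CHO cell line; also added: ATP stimulus; dosing: 5.6 µM, single dose; signal: calcium-sensitive Fluo-8 fluorescence; measure: percent inhibition of ATP-evoked calcium rise, normalized to controls; benchmarks: low control ATP plus DMSO, high control DMSO only; replication: one well per compound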
M1 ag parental: counter-screen for M1 agonists: effect in parental CHO-K1 cells | 0.48% of 360,000 active | Fluo-8 calcium fluorescence; scaled to maximal ATP response, vehicle zero | activation, % at 3 µM; in the data active = activation above about 15%;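 note: untransfected CHO-K1 host cells lacking M1 receptor as counterscreen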
CHO-K1 Ca antag: nonselective inhibitor or artifact in parental CHO-K1 cells; ATP-induced calcium, Fluo-8 fluorescence; 0.6% of 360,000 active; inhibition, % at 3 µM;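 active = inhibition above a per-plate cutoff, the plate's mean sample inhibition plus 3 SD, cut at about 24% in these data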
Of the large screens only hits and unclear results are named; the others gave an inactive call. Sampled rows, rich in hits. Any-hit rate of the full collection: about 2.9%.

COCCn1c(=N)c(C(=O)NCCc2ccccc2)cc2c(=O)n3cccc(C)c3nc21	none
O=C(N/N=C/c1ccc([N+](=O)[O-])o1)c1ccc(NS(=O)(=O)c2cccs2)cc1	OX1R antag-2 45
COc1ccc(OCCCC(=O)Nc2cccc(C(C)=O)c2)cc1	none
COc1ccccc1CNC(=O)N1CCN(c2ccccc2C)CC1	none
O=C(c1ccc(-n2cncn2)c([N+](=O)[O-])c1)N1CCN(S(=O)(=O)c2cccc(F)c2)CC1	none
Cn1c(N2CCCC2)nc2c1c(=O)n(Cc1ccc(Cl)cc1)c(=O)n2C	none
CC(CC(=O)Nc1ccc(Cl)c(S(=O)(=O)N2CCOCC2)c1)c1ccccc1 (centres undefined)	M1 ag parental 15 (no result: OX1R antag-1, OX1R antag-2, CHO parental Ca)
Cc1ccc(/C=N/Nc2nc(C)cc(C)n2)cc1	none
CCn1cc([N+](=O)[O-])c(C(=O)N2N=C(c3ccc(Cl)c(Cl)c3)CC2c2ccccc2O)n1 (centres undefined)	OX1R antag-1 73, CHO parental Ca 44
COc1ccc(Nc2nnc(-c3ccc(O)cc3)c3ccccc23)cc1	none
Oc1ccccc1N1CCN(C(=S)NCCc2ccccc2)CC1	CHO-K1 Ca antag 27.7
Cc1sc2c(c1C)C(O)=C(C(=O)Nc1ccccc1)S(=O)(=O)N2C	none
COc1cc(/C=N/Nc2ccccc2[N+](=O)[O-])cc(OC)c1O	none
COc1ccc(Nc2c3c(nc4ccccc24)CCC3)cc1	none
O=C(Nc1cccc2ccccc12)c1csc([C@@H]2C[C@H](O)[C@@H](CO)O2)n1	none (no result: OX1R antag-1, OX1R antag-2, CHO parental Ca)
CC(C)N(Cc1nc(-c2ccccc2)no1)S(=O)(=O)c1ccccc1	CHO parental Ca 60
O=C(CN1C(=O)C(=O)N(C2CCCC2)C1=O)Nc1ccc([N+](=O)[O-])cc1	none (no result: OX1R antag-1, OX1R antag-2, CHO parental Ca)
C=CCNC(=O)c1c(CSc2ccc(F)cc2)noc1C(=O)NCCC	none
COCCN(C(=O)CSc1nc2ccccc2c(=O)n1CC(C)C)c1c(N)n(Cc2ccccc2)c(=O)[nH]c1=O	M1 ag parental 19.9
CCn1c2ccccc2c2cc(CN3CCN(S(C)(=O)=O)CC3)ccc21	none
CC(C)=CCc1c(O)cc2oc3c(CC=C(C)C)c(O)c(O)c(CC=C(C)C)c3c(=O)c2c1O	CHO-K1 Ca antag 25
Cc1cc(Nc2ccccc2)nc(N2CCN(C(=O)c3ccc4c(c3)OCO4)CC2)n1	none
COc1ccccc1C(CNC(=O)c1ccc(C)c(S(=O)(=O)N2CCCCC2)c1)N1CCCC1 (centres undefined)	none (no result: OX1R antag-1, OX1R antag-2, CHO parental Ca)
CC(OC(=O)CCCN=C1NS(=O)(=O)c2ccccc21)C(=O)Nc1ccc(F)c(F)c1F (centres undefined)	none
CC(C)c1c(C(=O)N/N=C/c2cccs2)nnn1-c1nonc1N	M1 ag parental 33
CC(C)C(C(=O)Nc1ccncc1)c1ccc(Cl)cc1 (centres undefined)	M1 ag parental 17
CC(C)(C)OC(=O)N1CCC(CNC(=O)c2ccc(F)cc2)CC1	none
CN(C=[N+](C)C)c1cccc2c1C(=O)c1ccccc1C2=O	OX1R antag-2 75
COC(=O)C(CC(=O)c1ccc(C)cc1)n1nc(C)cc1C (centres undefined)	M1 ag parental 16
CC(NC(=O)Nc1ccc(Cl)cc1)c1ccccc1 (centres undefined)	M1 ag parental 29 (no result: OX1R antag-1, OX1R antag-2, CHO parental Ca)
O=C(COc1ccc([N+](=O)[O-])cc1)NCc1ccncc1	none
O=C(Nc1cccc(-c2cn3ccccc3n2)c1)c1cccc(Cl)c1	OX1R antag-1 82.5, OX1R antag-2 92.6, CHO parental Ca 72.5
Cc1cc(/C=C2/SC(=S)N(c3cccc(Cl)c3)C2=O)c(C)n1-c1cccnc1	OX1R antag-1 53, OX1R antag-2 71, CHO parental Ca 46
Cc1nn(-c2cccc([N+](=O)[O-])c2)c(N)c1-c1ccccc1	OX1R antag-2 41
COc1ccc(C(=O)NNC(=O)c2cccs2)cc1S(=O)(=O)N1CCOCC1	none
COc1ccc(Cl)cc1NC(=O)CN(C)C(=O)c1n[nH]c2ccccc12	none
CN(Cc1cccs1)C(=O)Cn1cnc2cc([N+](=O)[O-])ccc2c1=O	OX1R antag-2 40
COc1ccc(OCCNC(=O)c2cccc(Oc3ccc(C(F)(F)F)cc3[N+](=O)[O-])c2)cc1	CHO-K1 Ca antag 25.3
CC1CCN(C(=O)C2CCC(=O)N(Cc3ccc(Cl)cc3)C2)CC1 (centres undefined)	none
O=C(Nc1cccnc1)c1ccc2nc(-c3ccccc3)c(-c3ccccc3)nc2c1	M1 ag parental 17
COc1cccc(OCC(=O)Nc2ccccc2C(=O)Nc2ccc(C(=O)O)cc2)c1	none
O=C(NNC(=S)NC(=O)C12CC3CC(CC(C3)C1)C2)c1ccncc1	M1 ag parental 46.1
CNC(=O)/C(C#N)=c1\s/c(=C/C(=O)OC)c(=O)n1-c1ccccc1	OX1R antag-2 69
Cc1cc(OCC(=O)OCC(=O)NCCN2C(=O)CSC2=O)ccc1Cl	none
COC(=O)Cn1c2ccccc2c2nc3ccccc3nc21	none (no result: OX1R antag-1, OX1R antag-2, CHO parental Ca)
CC(C)(C)OC(=O)N1CCC(NC(=O)c2nc[nH]c2C(=O)NCC(=O)OCc2ccccc2)CC1	none
CC(C)C[C@H]1CN(CCCC[C@@H]2CNC(=O)C(=O)N2CC2CCCCC2)C(=O)C(=O)N1CCc1ccc(O)cc1	none (no result: OX1R antag-1, OX1R antag-2, CHO parental Ca)
O=C(CCCCCNC(=O)N1CCn2c1nc1ccccc12)NCc1ccccc1Cl	none
Cc1ccc(OCc2cc(C(=O)N3CCC(Oc4cccnc4)CC3)no2)cc1C	M1 ag parental 16, CHO-K1 Ca antag 25
F[B-](F)(F)COc1ccccc1	none (no result: OX1R antag-1, OX1R antag-2, CHO parental Ca)
CC(C)c1c(C(=O)N/N=C/c2ccsc2)nnn1-c1nonc1N	M1 ag parental 22
CC1(C(=O)N/N=C/c2ccc([N+](=O)[O-])o2)CC1(Br)Br (centres undefined)	OX1R antag-2 73
COc1ccc(C2NC(=O)C(C#N)=C(S)N2c2cccc(C)c2)cc1OC (centres undefined)	M1 ag parental 16.1
COc1ccc(NC(=O)CSc2ncc(-c3ccc(F)cc3)n2Cc2ccco2)cc1	none
Cc1ccc(NC(=O)c2ccccc2NS(=O)(=O)c2ccc(Cl)s2)cc1S(=O)(=O)N1CCOCC1	OX1R antag-2 63, M1 ag parental 16
Cc1ccc([C@@H]2C[C@H]3[C@@H](CN2S(=O)(=O)c2ccc(C)cc2)C(=O)C[C@@H](c2ccc(Cl)cc2)N3S(=O)(=O)c2ccc(C)cc2)cc1	none (no result: OX1R antag-1, OX1R antag-2, CHO parental Ca)
COc1ccc(CCNC(=O)c2cc3c(=O)n4ccccc4nc3n(Cc3ccco3)c2=N)cc1OC	CHO-K1 Ca antag 28.0
Cc1onc(-c2ccccc2)c1C(=O)NNC(=S)NC(=O)c1ccc(Cl)cc1Cl	M1 ag parental 26
COc1ccc2[nH]cc(CCNC(=O)COc3cc(C)cc4oc(=O)cc(C)c34)c2c1	none

High-throughput results from PubChem.
